# Activity calls are given as the source filed them. The rule behind the calls is not given here.
# How the values were obtained:
# [1] = system: Medulloblastoma tumour cell line; assay: Effective dose against medulloblastoma tumor cell lines; format: functional; conditions: read-out: ED50 (the source's name)
# A549 = assay: Effective dose against 50% reduction in Human lung carcinoma (A-549) cell number after 3-day incubation.; format: functional, cell-based
# P388 [2] = assay: Effective dose against 50% reduction in Murine leukemia (P-388) cell number after 3-day incubation; - indicates inactive; format: functional, cell-based; conditions: Mus musculus
# HCT-8 [3] = assay: Effective dose against 50% reduction in Human ileocecal carcinoma (HCT-8) cell number after 3-day incubation; format: functional; conditions: HCT-8, 72 h, read-out: ED50 (the source's name)
# KB [4] = assay: Effective dose against 50% reduction in Human epidermoid carcinoma of the nasopharynx (KB) cell number after 3-day incubation; format: functional; conditions: 72 h, read-out: ED50 (the source's name)
# RPMI [5] = assay: Effective dose against 50% reduction in Human melanoma (RPMI)cell number after 3-day incubation; format: functional; conditions: 72 h, read-out: ED50 (the source's name)
# TE-671 [6] = assay: Effective dose against 50% reduction in Human CNS tumor (TE671) cell number after 3-day incubation; - indicates inactive; format: functional, cell-based
# [7] = Therapeutic index valued has been determined in H9 cells; format: cell-based; conditions: human, read-out: Therapeutic index
# KB [8] = assay: Effective dose against 50% reduction in Human epidermoid carcinoma of the nasopharynx (KB) cell number after 3-day incubation; - indicates inactive; format: functional, cell-based
# RPMI [9] = assay: Effective dose against 50% reduction in Human melanoma (RPMI)cell number after 3-day incubation; - indicates inactive; format: functional, cell-based
# HCT-8 [10] = assay: Effective dose against 50% reduction in Human ileocecal carcinoma (HCT-8) cell number after 3-day incubation.; format: functional, cell-based
# H9 [11] = assay: Effective dose against growth of HIV infected H9 lymphocytes; format: functional; conditions: Homo sapiens, read-out: ED50 (the source's name)
# H9 [12] = assay: Inhibitory activity against growth of uninfected H9 lymphocytes; format: functional, cell-based; conditions: Homo sapiens
# Outline: (§1)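 Uninfected H9 cultures exposed to compound diluted in medium for 4 days at 37 °C. Cell density counted in a Coulter counter; IC₅₀ determined.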
# KB [13] = assay: Cellular protein-linked DNA breaks in KB oral carcinoma cell culture treated in triplicate at 50 uM for 1 hr; format: functional, Homo sapiens
# Outline: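 Read-out is potassium-SDS precipitable cpm in treated KB cultures, expressed as fold.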
# P388 [14] = assay: Effective dose against 50% reduction in Murine leukemia (P-388) cell number after 3-day incubation; format: functional; conditions: Mus musculus, P388, 72 h; read-out: ED50 (the source's name)
# [15] = biological target: T1, DNA topoisomerase II (Homo sapiens) (UniProt P11388+Q02880); assay: Inhibitory activity against Human DNA topoisomerase II at dose 100 uM; format: protein assay
# Outline: (§2)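 Topo II activity read as ATP-dependent unknotting of P4 DNA. Test compound at 100 µM; % inhibition is relative to enzyme and DNA control reactions. VP-16 served as the reference inhibitor.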
# [16] = biological target: T2, DNA topoisomerase 1 (Homo sapiens) (UniProt P11387); assay: Inhibitory activity against Human DNA topoisomerase I at dose 100 uM
# T2 sequence (whole entry): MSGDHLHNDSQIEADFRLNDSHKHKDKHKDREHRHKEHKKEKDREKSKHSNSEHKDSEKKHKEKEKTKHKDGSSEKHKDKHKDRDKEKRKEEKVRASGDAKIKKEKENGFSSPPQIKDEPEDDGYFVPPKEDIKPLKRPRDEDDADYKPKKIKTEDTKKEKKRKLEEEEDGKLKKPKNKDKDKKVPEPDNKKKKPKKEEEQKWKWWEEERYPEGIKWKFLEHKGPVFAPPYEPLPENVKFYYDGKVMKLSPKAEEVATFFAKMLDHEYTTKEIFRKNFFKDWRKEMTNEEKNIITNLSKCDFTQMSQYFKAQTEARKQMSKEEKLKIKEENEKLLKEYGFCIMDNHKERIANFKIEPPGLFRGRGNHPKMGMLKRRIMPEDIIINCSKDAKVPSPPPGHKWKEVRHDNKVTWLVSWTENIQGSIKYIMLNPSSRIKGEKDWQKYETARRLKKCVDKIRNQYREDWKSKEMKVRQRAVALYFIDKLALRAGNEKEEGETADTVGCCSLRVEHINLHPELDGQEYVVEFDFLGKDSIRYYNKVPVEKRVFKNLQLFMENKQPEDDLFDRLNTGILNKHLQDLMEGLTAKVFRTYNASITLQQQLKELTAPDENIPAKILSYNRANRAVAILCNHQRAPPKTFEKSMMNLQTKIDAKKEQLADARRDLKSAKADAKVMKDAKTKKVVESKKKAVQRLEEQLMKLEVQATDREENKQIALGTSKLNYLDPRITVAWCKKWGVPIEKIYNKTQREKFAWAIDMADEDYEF
# Outline: (§3)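 Topo I activity read as ATP-independent relaxation of supercoiled plasmid DNA. Test compound at 100 µM; % inhibition is relative to enzyme and DNA control reactions. Camptothecin served as the positive inhibitor control.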
# TE-671 [17] = assay: Effective dose against 50% reduction in Human CNS tumor (TE671) cell number after 3-day incubation; format: functional; conditions: TE-671, 72 h, read-out: ED50 (the source's name)
# [18] = biological target: T1, DNA topoisomerase II (Homo sapiens); assay: Inhibitory activity against DNA topoisomerase II at dose 100 uM; format: protein assay; outline: as §2
# [19] = biological target: T2, DNA topoisomerase 1 (Homo sapiens); assay: Inhibitory activity against DNA topoisomerase I at dose 100 uM; outline: as §3
# H9 [20] = assay: Inhibitory concentration required to inhibit uninfected growth of H9 lymphocytes by 50%; format: functional, cell-based; conditions: Homo sapiens; outline: as §1
# H9 [21] = assay: Effective dose required to inhibit virus replication growth by 50%; format: functional; conditions: Homo sapiens, H9, read-out: ED50
EC50 (RPMI [5]),EC50 (P388 [14]),SMILES,ED50 (A549),ED50 (TE-671 [6]),selectivity ratio [7],ED50 (KB [8]),ED50 (HCT-8 [10]),EC50 (H9 [11]),IC50 (H9 [12]),other results
8.89 µg/mL,,COc1cc2sc(-c3ccccc3)cc(=O)c2cc1OC,inactive,inactive,,,,,,ED50 (P388 [2]): inactive; EC50 (HCT-8 [3]): 9.33 µg/mL; EC50 (KB [4]): 4.23 µg/mL
5.5 µg/mL,1.18 µg/mL,O=c1cc(-c2ccccc2)[s+]([O-])c2ccccc12 (stereo unspecified),inactive,,,,,,,Activity (KB [13]): 1; EC50 (HCT-8 [3]): 5.79 µg/mL; EC50 (KB [4]): 5.5 µg/mL; inhibition [15]: 0%; inhibition [16]: 100%; EC50 (TE-671 [17]): 3.66 µg/mL
,9.31 µg/mL,Nc1cccc2sc(-c3ccccc3)cc(=O)c12,inactive,inactive,2.5,inactive,inactive,20 µg/mL,50 µg/mL,Activity (KB [13]): 1; ED50 (RPMI [9]): inactive; inhibition [18]: 0%; inhibition [19]: 100%
5.5 µg/mL,7.46 µg/mL,Nc1cccc2c(=O)cc(-c3ccccc3)sc12,inactive,inactive,3.8,inactive,inactive,4 µg/mL,15 µg/mL,

# Further lines, the molecule ahead of its results:
SMILES,EC50 (RPMI [5]),EC50 (P388 [14]),ED50 (A549),ED50 (TE-671 [6]),selectivity ratio [7],ED50 (KB [8]),ED50 (HCT-8 [10]),EC50 (H9 [11]),IC50 (H9 [12]),other results
COc1cc(-c2oc3c(OC)c(OC)c(OC)c(O)c3c(=O)c2OC)ccc1O,,,,,,,,,,EC50 [1]: 0.99 µg/mL
CC(=O)Oc1ccc2c(=O)cc(-c3ccccc3)sc2c1,,,inactive,inactive,0.6,inactive,inactive,80 µg/mL,45 µg/mL,ED50 (P388 [2]): inactive; ED50 (RPMI [9]): inactive
COc1ccc2sc(-c3ccccc3)cc(=O)c2c1,,,inactive,inactive,,inactive,inactive,,,ED50 (P388 [2]): inactive; ED50 (RPMI [9]): inactive
Nc1ccc2sc(-c3ccccc3)cc(=O)c2c1,,,,,1.1,,,7 µg/mL,7.5 µg/mL,
Oc1cc(-c2ccccc2)nc2c(S)cccc12,,,,,2.9,,,12 µg/mL,35 µg/mL,
COc1cccc(-c2cc(=O)c3cc(OC)c(OC)cc3s2)c1,5.5 µg/mL,0.61 µg/mL,inactive,inactive,,,,,,EC50 (HCT-8 [3]): 6.35 µg/mL; EC50 (KB [4]): 5.5 µg/mL
Cc1cn([C@H]2C[C@H](N=[N+]=[N-])[C@@H](CO)O2)c(=O)[nH]c1=O [ZIDOVUDINE],,,,,,,,,,IC50 (H9 [20]): 2000 µM; EC50 (H9 [21]): 0.04 µM

# Reference: ChEMBL document CHEMBL1129311, “Antitumor agents. 166. Synthesis and biological evaluation of 5,6,7,8-substituted-2-phenylthiochromen-4-ones” (J Med Chem, 1996)
